Laboratory results as given in ChEMBL document CHEMBL1687750, “Nonclinical pharmacokinetics of oseltamivir and oseltamivir carboxylate in the central nervous system” (Antimicrob Agents Chemother, 2009).

Columns and labels:
[1] = Ratio of drug level in brain to plasma in non-perfused Sprague-Dawley rat at 30 mg/kg, iv; type: ADME, organism-based; design: dose 30 mg/kg, route intravenous; conditions: brain and plasma, read-out: BPR
How it was run: (§1)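 Nonfasted Sprague-Dawley rats given 30 mg/kg i.v. in 0.9% NaCl pH 4.0 by tail vein over 20–30 s. Terminal sampling under isoflurane at 5 min, 0.25, 0.5, 1, 2, 4 and 8 h (4–5 rats/time): plasma, CSF, and brain homogenate, with or without saline perfusion. LC-MS/MS. t1/2, Vss and ratios from noncompartmental analysis of pooled composite concentrations.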

Rattus norvegicus = assay: Volume of distribution at steady state in Sprague-Dawley rat assessed as active metabolite oseltamivir carboxylate level at 30 mg/kg, iv; type: ADME, organism-based; design: dose 30 mg/kg, route intravenous; conditions: in vivo; how it was run: as §1
[2] = Cmax ratio in brain to plasma in perfused Sprague-Dawley rat at 30 mg/kg, iv; type: ADME, organism-based; design: dose 30 mg/kg, route intravenous; conditions: brain and plasma
How it was run: (§2)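 Nonfasted adult rats received 30 mg/kg in aqueous 0.9% NaCl (pH 4.0) by slow tail-vein injection over 20–30 s. Groups were sampled at 5 min and 0.25, 0.5, 1, 2, 4 and 8 h, with 4–5 rats per time point, under terminal isoflurane. Blood was taken by heart puncture and CSF from the cisterna magna. Brains were homogenized either unperfused or after transcardial saline perfusion. Samples were assayed by LC-MS/MS, and pooled composite data were analyzed noncompartmentally.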

Plasma [3] = assay: Cmax in non-perfused Sprague-Dawley rat plasma assessed as active metabolite oseltamivir carboxylate level at 30 mg/kg, iv; type: ADME, organism-based; design: dose 30 mg/kg, route intravenous; conditions: in vivo; how it was run: as §2
Plasma [4] = assay: AUC (0 to 8 hrs) after iv dose in perfused Sprague-Dawley rat plasma assessed as active metabolite oseltamivir carboxylate level at 30 mg/kg; conditions: in vivo
Brain = assay: Terminal half life in non-perfused Sprague-Dawley rat brain assessed as active metabolite oseltamivir carboxylate level at 30 mg/kg, iv; type: ADME, organism-based; design: dose 30 mg/kg, route intravenous; conditions: in vivo; how it was run: as §1
Plasma [5] = assay: Cmax in perfused Sprague-Dawley rat plasma assessed as active metabolite oseltamivir carboxylate level at 30 mg/kg, iv; type: ADME, organism-based; design: dose 30 mg/kg, route intravenous; conditions: in vivo; how it was run: as §2
Plasma [6] = assay: Terminal half life in perfused Sprague-Dawley rat plasma assessed as active metabolite oseltamivir carboxylate level at 30 mg/kg, iv; type: ADME, organism-based; design: dose 30 mg/kg, route intravenous; conditions: in vivo; how it was run: as §1
Cerebrospinal fluid = assay: Cmax in perfused Sprague-Dawley rat cerebrospinal fluid assessed as active metabolite oseltamivir carboxylate level at 30 mg/kg, iv; type: ADME, organism-based; design: dose 30 mg/kg, route intravenous; conditions: in vivo, BLD = below limit of detection; how it was run: as §2
[7] = Cmax ratio in brain to plasma in non-perfused Sprague-Dawley rat at 30 mg/kg, iv; type: ADME, organism-based; design: dose 30 mg/kg, route intravenous; conditions: brain and plasma; how it was run: as §2
[8] = AUC (0 to infinity) ratio in brain to plasma in perfused Sprague-Dawley rat at 30 mg/kg, iv; type: ADME, organism-based; design: dose 30 mg/kg, route intravenous; conditions: brain and plasma, read-out: Ratio AUC; how it was run: as §2
MDR1 (P-gp, ABCB1) = MDR1 (P-gp, ABCB1) (Homo sapiens, UniProt P08183); assay: Activity of human MDR1-mediated permeability from apical to basolateral side in pig LLC-PK1 cells in presence of P-gp inhibitor elacridar; type: cell-based; conditions: LLC-PK1, with elacridar (concentration not stated), read-out: permeability
MDR1 (P-gp, ABCB1), sequence (P08183 whole entry): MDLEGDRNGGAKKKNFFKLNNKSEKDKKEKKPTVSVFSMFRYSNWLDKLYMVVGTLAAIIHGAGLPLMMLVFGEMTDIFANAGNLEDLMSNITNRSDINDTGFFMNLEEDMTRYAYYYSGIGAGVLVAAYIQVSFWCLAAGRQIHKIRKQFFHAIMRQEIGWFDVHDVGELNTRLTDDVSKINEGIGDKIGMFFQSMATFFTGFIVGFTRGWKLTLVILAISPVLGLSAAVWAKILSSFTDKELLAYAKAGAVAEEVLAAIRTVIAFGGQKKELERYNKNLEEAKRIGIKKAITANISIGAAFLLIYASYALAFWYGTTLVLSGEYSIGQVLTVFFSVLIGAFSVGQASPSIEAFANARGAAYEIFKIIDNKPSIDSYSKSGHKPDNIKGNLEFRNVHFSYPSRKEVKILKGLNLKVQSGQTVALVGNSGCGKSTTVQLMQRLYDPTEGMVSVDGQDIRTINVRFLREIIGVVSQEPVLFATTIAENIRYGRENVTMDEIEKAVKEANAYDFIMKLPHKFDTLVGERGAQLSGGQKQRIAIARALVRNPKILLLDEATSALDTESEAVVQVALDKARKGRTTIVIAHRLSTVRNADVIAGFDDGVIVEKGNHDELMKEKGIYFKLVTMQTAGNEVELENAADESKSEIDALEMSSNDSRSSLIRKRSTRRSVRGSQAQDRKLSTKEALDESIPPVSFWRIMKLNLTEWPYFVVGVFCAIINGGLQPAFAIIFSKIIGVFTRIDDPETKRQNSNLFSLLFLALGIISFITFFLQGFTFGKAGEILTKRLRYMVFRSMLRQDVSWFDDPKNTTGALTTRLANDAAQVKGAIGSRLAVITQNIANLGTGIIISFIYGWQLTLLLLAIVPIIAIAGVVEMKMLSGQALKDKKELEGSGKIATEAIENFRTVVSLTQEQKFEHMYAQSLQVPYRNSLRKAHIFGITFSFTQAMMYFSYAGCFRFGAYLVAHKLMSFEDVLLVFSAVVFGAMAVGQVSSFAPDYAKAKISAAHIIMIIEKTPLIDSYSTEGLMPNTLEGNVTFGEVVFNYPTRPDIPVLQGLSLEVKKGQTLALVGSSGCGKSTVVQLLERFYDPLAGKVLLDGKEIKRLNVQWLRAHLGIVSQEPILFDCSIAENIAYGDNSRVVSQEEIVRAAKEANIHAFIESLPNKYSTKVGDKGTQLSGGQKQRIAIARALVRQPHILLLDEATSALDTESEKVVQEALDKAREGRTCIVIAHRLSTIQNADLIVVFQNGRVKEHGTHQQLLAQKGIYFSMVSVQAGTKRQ
How it was run: (§3)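 P-gp-transfected LLC-PK1 monolayers received [14C]oseltamivir (0.1–10 mM) plus Lucifer yellow on the apical or basolateral donor side, with or without 1 µM elacridar. Incubation was at 37°C under 5% CO2. The acceptor side was sampled at 0.5–3 h and counted by scintillation. Pe was taken from the 3 h point, without correction for marker flux. Three inserts were used per condition and averaged.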

[9] = Prodrug conversion in 7 days old female rat liver S9 fractions assessed as paranitrophenol generation rate assessed per mg of protein per min; type: ADME, subcellular, S9 fraction
[10] = Prodrug conversion in 7 days old female rat brain S9 fractions assessed as oseltamivir carboxylate generation rate assessed per mg of protein per min; type: ADME, tissue-based
How it was run: (§4)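 S9 from brain or liver (rat S9 made by homogenizing tissue in ~4 ml Tris-sucrose buffer per g, supernatant after 9,000 × g at 10°C; pooled human brain and liver S9 also used), protein by bicinchoninic acid assay. Oseltamivir: triplicate, 10 μM 14C-oseltamivir final, 1.0 mg S9 protein, 100 mM Tris-HCl pH 7.4, 30 min at 37°C, quenched with TCA-acetonitrile.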

[11] = Prodrug conversion in 7 days old female rat brain S9 fractions assessed as conversion of oseltamivir to oseltamivir carboxylate; type: ADME, tissue-based; how it was run: as §4
[12] = Prodrug conversion in 7 days old male rat liver S9 fractions assessed as paranitrophenol generation rate assessed per mg of protein per min; type: ADME, subcellular, S9 fraction
[13] = Prodrug conversion in 42 days old female rat brain S9 fractions assessed as oseltamivir carboxylate generation rate assessed per mg of protein per min; type: ADME, tissue-based
How it was run: (§5)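 Rat brain or liver S9 (9,000 × g supernatant; 1.0 mg protein) was incubated in triplicate with 10 µM 14C-oseltamivir (final) in 100 mM Tris-HCl pH 7.4 for 30 min at 37°C. Reactions were quenched with TCA-acetonitrile, and the fraction converted to OC was measured by radioflow HPLC with fractionation. Rate was calculated as (pmol/ml substrate × fraction hydrolyzed)/(mg protein/ml × time), minus the no-protein background.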

[14] = Prodrug conversion in commercial liver S9 fractions assessed as oseltamivir carboxylate generation rate assessed per mg of protein per min; type: ADME, subcellular, S9 fraction; how it was run: as §4
LLC-PK1 [15] = assay: Permeability from apical to basolateral side of pig LLC-PK1 cells over expressing human MDR1; type: ADME, cell-based, Sus scrofa; how it was run: as §3
LLC-PK1 [16] = assay: Permeability from basolateral to apical side of pig LLC-PK1 cells over expressing human MDR1; type: ADME, cell-based, Sus scrofa; how it was run: as §3
[17] = Prodrug conversion in 42 days old male rat brain S9 fractions assessed as conversion of oseltamivir to oseltamivir carboxylate; type: ADME, subcellular, S9 fraction; how it was run: as §5
[18] = Prodrug conversion in human liver S9 fractions assessed as conversion of oseltamivir to oseltamivir carboxylate; type: ADME, subcellular, S9 fraction; how it was run: as §4
[19] = Prodrug conversion in 42 days old female rat brain S9 fractions assessed as paranitrophenol generation rate assessed per mg of protein per min; type: ADME, tissue-based
How it was run: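 Control esterase activity was measured by incubating 100 µM p-nitrophenyl acetate (final) with 0.05 mg rat brain or liver S9 protein in 1.5 ml Tris-HCl pH 7.4 for 1 min at 37°C. Reactions were quenched with acetonitrile, and product was quantified by HPLC-UV against external standards. The no-protein blank rate was subtracted, and rate was expressed per mg protein per min.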

[20] = Prodrug conversion in 7 days old male rat liver S9 fractions assessed as oseltamivir carboxylate generation rate assessed per mg of protein per min; type: ADME, subcellular, S9 fraction; how it was run: as §4
[21] = Prodrug conversion assessed as oseltamivir carboxylate level in presence of Sf9 cell culture supernatant expressing human recombinant HCE2 after 30 mins; type: ADME; conditions: sf9, 0.5 h
How it was run: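 Culture supernatants from baculovirus-infected Sf9 cells (day 5–7; 1.0 mg/ml protein) were incubated in triplicate with 10 µM 14C-oseltamivir in 100 mM Tris-HCl at 37°C for 30 min. Reactions were quenched with TCA-acetonitrile, then analyzed by HPLC with fraction scintillation counting. Conversion was calculated as OC radioactivity over total radioactivity, corrected for no-enzyme hydrolysis. Wild-type virus and liver S9 served as controls.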

[22] = Volume of distribution at steady state in Sprague-Dawley rat at 30 mg/kg, iv; type: ADME, organism-based; design: dose 30 mg/kg, route intravenous; conditions: in vivo, read-out: Vdss
How it was run: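 Nonfasted adult Sprague-Dawley rats received a single 30 mg/kg i.v. bolus in 0.9% NaCl (pH 4.0), injected slowly into the tail vein over 20–30 s. Plasma was sampled by cardiac puncture under isoflurane at 5 min and 0.25, 0.5, 1, 2, 4 and 8 h, with 4–5 rats per time point. Samples were assayed by LC-MS/MS. Vss was estimated by noncompartmental analysis of pooled composite data.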

CCC(CC)O[C@@H]1C=C(C(=O)O)C[C@H](N)[C@H]1NC(C)=O [OSELTAMIVIR CARBOXYLATE]
Kp [1]: 0.02 | Vdss (Rattus norvegicus): 0.8 L/kg | Kp [2]: 0.01 | Cmax (Plasma [3]): 6880 ng/mL | AUC (Plasma [4]): 12800 | beta t1/2 (Brain): 0.508 h | Cmax (Plasma [5]): 6300 ng/mL | beta t1/2 (Plasma [6]): 1.71 h | Cmax (Cerebrospinal fluid): BLD | Kp [7]: 0.02

CCOC(=O)C1=C[C@@H](OC(CC)CC)[C@H](NC(C)=O)[C@@H](N)C1 [OSELTAMIVIR]
Kp [8]: 0.21 | Papp A→B (MDR1 (P-gp, ABCB1)): 3.89 ×10⁻⁶ cm/s | Activity [9]: 538 nmol | Activity [10]: < 0.2 pmol/s | Activity [11]: < 0.06% | Activity [12]: 467 nmol | Activity [13]: 0.6 pmol/min/mg | Activity [14]: 126 pmol/s | Papp (LLC-PK1 [15]): 1.01 ×10⁻⁶ cm/s | Papp (LLC-PK1 [16]): 1.01 ×10⁻⁶ cm/s | Activity [17]: 0.16% | Activity [18]: 3.57% | Activity [19]: 70 nmol | Activity [20]: 0.33 pmol/s | Activity [21]: Not Active | Vd [22]: 3 L/kg
